Screens from PubChem BioAssay.
A selection: hits, their analogues and other compounds. The true share with any hit is near 9.6%.
bCat nuc transl: beta-catenin nuclear translocation modulation; actives 0.3% (n = 190,000); nuclear translocation activity, % at 5 µM; HeLa beta-catenin nuclear translocation, immunofluorescence imaging;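 active means nuclear translocation activity above 50% at 5 µM, with a well cell count of 50 or more; inconclusive means wells under 50 cells across six images, flagged as toxic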;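 further: per-cell ratio of nuclear to cytoplasmic median beta-catenin stain intensity; plate controls were DMSO negative control for no effect and GSK-3 inhibitor IX positive control for full effect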
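Test system: human HeLa cell line; Doses: 5 µM primary, 0.02–20 µM confirmation; Incubation: 24 h compound exposure, 37°C; Detection: beta-catenin immunofluorescence imaging with DAPI; Read-out: beta-catenin nuclear/cytoplasmic ratio, % activation.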
L major viab: inhibitors of Leishmania major promastigote growth; inhibition, % at 10 µM; Leishmania major promastigotes, resazurin fluorescence viability; actives 9% (n = 200,000); AID 1063; in the data active means inhibition above about 50%;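 further: promastigotes grown with compound for 44 hours at 28 °C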
APP 5UTR inh: APP translation inhibition; actives 0.82% (n = 190,000); SH-SY5Y APP 5'UTR-luciferase reporter, luminescence; inhibition, % at 2 µM; AID 1285;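 active means inhibition above a set limit, derived from the sample mean plus 3 SD, cut at about 45% in these data; inconclusive means one replicate passes the limit while the other fails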
BaF3 tox: counter-screen for JAK2V617F inhibitors: parental Ba/F3 viability inhibitors | AID 1486 | inhibition, % at 5.6 µM | CellTiter-Glo ATP luminescence | actives 1.1% (n = 220,000);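 active means inhibition above a per-campaign cutoff, the mean inhibition of all tested compounds plus 3 SD, cut at about 27% in these data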;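 further: 0% = DMSO wells and 100% = JAK Inhibitor I control wells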
MT stabilizer: stabilizes microtubules in HeLa cells; actives 0.83% (n = 200,000); HeLa tubulin immunostaining HCS, 24 h; share of cells brighter than vehicle mean+2SD; % tubulin-high responders, % at 10 µM;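 active means plate Z-score above 3 for both tubulin-high and condensed-nucleus cell shares, with cell loss under 80%, at 10 µM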;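 further: anti alpha tubulin signal scored within the nucleus-defined area of each cell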
Ba/F3 V617F tox: reduce viability of Ba/F3 cells dependent on JAK2V617F. Ba/F3 EpoR-JAK2V617F viability, ATP luminescence. actives 1.1% (n = 220,000). inhibition, % at 5.6 µM;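 active means inhibition above the campaign mean plus 3 SD over all tested compounds, cut at about 24% in these data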;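 further: cytokine-independent growth of Ba/F3 cells driven by EpoR plus mutant JAK2; 0% = DMSO-treated cells and 100% = JAK inhibitor I control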
L major 1uM: blocks Leishmania major promastigote growth at 1 uM, repeat screen. shares compounds with L major viab. L. major promastigote growth, resazurin fluorescence, 48 h. inhibition, % at 1 µM. actives 13% (n = 1,100). AID 1258;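 active means inhibition above about 50% in both repeat tests, limit read from the data; inconclusive means one repeat under the set limit, the other over it; inactive means both repeats under the set limit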
An asterisk follows results filed as active; i = inactive; u = inconclusive; x = not tested or not shown.

SMILES	bCat nuc transl	L major viab	APP 5UTR inh	BaF3 tox	MT stabilizer	Ba/F3 V617F tox	L major 1uM
CN1CC(c2ccccn2)C2(SC(=S)N(Cc3ccccc3)C2=O)C12C(=O)Nc1ccccc12 (configuration not stated)	4	100*	-6	2	3	-1	14
CC1=Nc2ccccc2/C1=C/c1sc(=N)n(-c2nccs2)c1O	7	100*	8	15	8	0	-2
CCOC(=O)Cc1cc(-c2ccc(F)cc2)nc2ccc3ccccc3c12	3	68*	8	2	2	1	7
O=C(CCn1c(=O)oc2ccccc21)N1CCc2ccccc21	-8	9	20	-1	5	-2	x
CC1CCCCN1S(=O)(=O)c1cccc(S(=O)(=O)N2CCOCC2)c1 (configuration not stated)	-1	x	x	-3	x	2	x
O=C(NCc1ccccc1)Nc1cccn(Cc2ccccc2)c1=O	2	9	x	6	3	3	x
CCC(=O)Nc1nnc(SCc2ccccc2F)s1	2	20	-23	4	2	1	x
O=C(OCC(=O)N1CCc2ccccc21)c1ccc(Cl)nc1	0	-6	-5	8	2	0	x
COc1cc(NC(=O)CSc2nc(C)c(C)c(C)n2)c(C)cc1[N+](=O)[O-]	0	26	5	9	5	4	x
Cc1cc(C)cc(Oc2ccccc2CO)c1	0	-3	0	6	3	-1	x
CNCCCC12CCC(c3ccccc31)c1ccccc12	7	97*	-1	7	4	3	1
CC(C)c1[nH]nc2c1C(c1ccco1)C(C#N)=C(N)O2 (configuration not stated)	1	24	-9	1	3	-4	x
COc1cc(Cl)ccc1NC(=O)COc1ccccc1C(=O)N1CCN(c2ccc(O)cc2)CC1	x	63*	17	4	2	4	5
CCN(CC)c1ccc(-c2nn3c(-c4n[nH]c5c4CCC5)nnc3s2)cc1	65*	62*	96*	78*	23*	75*	-8
O=C(N/N=C/c1sc(N2CCOCC2)nc1-c1ccccc1)c1ccccc1O	1	44	6	9	1	-2	x
CC1=CC2(O)OCCN(CCO)C2=CC1=O (configuration not stated)	-1	99*	-5	7	1	0	-10
O=[N+]([O-])c1ccc(O)c(/C=N/NC(=S)Nc2ccc(Cl)cc2Cl)c1	-1	x	x	4	x	15	x
CCCCc1c(C)nn(-c2nnc3c4ccccc4n(C)c3n2)c1C	-3	87*	-19	-2	7	-5	-28
CCOC(=O)C1=Nc2ccccc2C1=[N+]=[N-]	x	79*	-2	0	6	1	46
CC(/C=N/NC(=O)c1cc(-c2ccncc2)nc2ccccc12)=C\c1ccco1	49	89*	88*	0	16*	-3	19
Cc1ccc(NC(=O)c2cc(Cl)ccc2[N+](=O)[O-])cc1C	0	15	2	-2	3	-3	x
CCCCSc1nnc(-c2ccc(C)cc2)c2ccccc12	3	91*	4	6	2	2	5
COCCCNCC(O)COc1ccccc1F (configuration not stated)	0	-5	-18	3	1	1	x
COC(=O)C[N+](C)(C)CC#Cc1ccccc1	-2	53*	-13	8	1	-1	-17
CCOC(=O)C1(CC2CC2)CCN(C(=O)c2cc(C)nc3ccc(CC)cc23)CC1	1	13	-6	1	3	3	x
Cc1nn(-c2ccccc2)c(N)c1Sc1cccc([N+](=O)[O-])c1	2	52*	15	13	3	4	14
Nc1nsc2ccccc12	2	100*	43	5	6	9	95*
O=C(CCc1ccccc1)N1CCN(c2ccc(Cl)cc2)CC1	4	-1	-3	4	1	0	x
O=C1CC(Cc2ccccc2)C(=O)N1CCCn1ccnc1 (configuration not stated)	-1	99*	2	3	4	-2	-5
CCc1ccc(NC(=O)CN(c2ccc3c(c2)OCO3)S(=O)(=O)c2c(C)noc2C)cc1	-1	4	1	5	7	-4	x
